Measurements taken from PMC5856607 (Journal of pharmaceutical sciences, 2017).
Read-outs that look alike come from different tables or passages of the source.

Assays:
[1] = test system: canalicular membrane of rat hepatocytes; conditions: cited from earlier work
[2] = cited from earlier work
[3] = test system: Caco-2 cells; format: in vitro ADME, human; conditions: for fraction of CDF in the basolateral compartment / fraction of CDF in the cell compartment at 120-minutes: average; for fraction of CDF present in the apical compartment / total CDF production, % of the CDFDA dose: mean ± standard deviation
[4] = test system: Caco-2 cells; experiment: CDF transport across Caco-2 monolayers following CDF dosing; format: in vitro ADME, human
Outline: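 Caco-2 cells (passages 32–58) were grown 18–24 days on collagen-coated 0.4 μm PTFE Transwells. They were pre-incubated 30 min in pH 7.4 transport buffer with 0.1% DMSO/0.1% ethanol, then given 5 μM CDF apically or basolaterally at 37°C with 150 rpm shaking. CDF was quantified against 7.8–1000 nM standards. Clearance = transport rate/mean initial–final donor concentration. A two-compartment passive paracellular population model was fitted by QRPEM, 13 filters per direction.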

[5] = test system: Caco-2 cells; format: in vitro ADME, human; conditions: for Clcdf,ap, efflux clearance of CDF across the apical membrane, parameter estimate (% RSE) / Clcdf,bl, efflux clearance of CDF across the basolateral membrane, parameter estimate (% RSE) / Clhydrolysis, intracellular hydrolysis of CDFDA, parameter estimate (% RSE): control; for β-adjustment factor for enhancement of CDFDA hydrolysis clearance (Clhydrolysis), estimate (% RSE): Equation 2; for model predicted effect on CDF clearance across the apical membrane: co-exposure with agent; for β-adjustment factor for enhancement of basolateral membrane clearance (Clcdf,bl), estimate (% RSE): Equation 2, agent 10, 30, 100 μM
[6] = test system: CDFDA hydrolysis in Caco-2 cell homogenates; conditions: cited from earlier work; for effect on CDFDA hydrolysis in Caco-2 cell homogenates: 100 μM
[7] = test system: Caco-2 cells; conditions: % of dose, cited from earlier work
[8] = CDFDA hydrolysis in transport buffer; format: physicochemical; conditions: 37°C
[9] = test system: Caco-2 cells; conditions: contemporaneous studies; cited from earlier work
[10] = control experiments, CDFDA dosing
[11] = apical dosing 5 μM CDFDA, 500 simulations
[12] = basolateral dosing 5 μM CDFDA, 500 simulations
[13] = apical 5 μM CDFDA with 100 μM agent
[14] = apical 5 μM CDFDA with 100 μM agent, 9 filters
[15] = basolateral 5 μM CDFDA with 100 μM agent
[16] = basolateral 5 μM CDFDA with 100 μM agent, 9 filters
[17] = apical 5 μM CDFDA alone (Control)
[18] = basolateral 5 μM CDFDA alone (Control)

Molecule: 5 (and 6)-Carboxy-2′,7′-Dichloroflourescein [CDF]
- Km ([1]; read-out: Km, high affinity state, Sprague-Dawley rats): 3 µM
- Km ([1]; read-out: Km, high affinity state, Wistar rats): 9 µM
- Km ([1]; read-out: Km, low affinity state, Sprague-Dawley rats): 192 µM
- Km ([1]; read-out: Km, low affinity state, Wistar rats): 69 µM
- protein binding [2]: 15 – 20%
- fraction of CDF in the basolateral compartment ([3]; apical CDFDA dosing): 1.1%
- fraction of CDF in the cell compartment at 120-minutes ([3]; apical CDFDA dosing): 1.5%
- fraction of CDF present in the apical compartment ([3]; apical CDFDA dosing, n = 16 occasions): 4.0 ± 2.33%
- fraction of CDF in the basolateral compartment ([3]; basolateral CDFDA dosing): 1.0%
- fraction of CDF in the cell compartment at 120-minutes ([3]; basolateral CDFDA dosing): 1.3%
- fraction of CDF present in the apical compartment ([3]; basolateral CDFDA dosing): 1.9 ± 1.24%
- mean ratio of CDF cell content, basolateral versus apical dosing [3, 10]: 2.9
- mean ratio of CDF flux, basolateral versus apical dosing [3, 10]: 2.9
- CDF clearance across Caco-2 cells, model based analysis, AB/BA combined, population estimate (RSE,%) ([4]; 5 μM CDF, simultaneous modeling of AB and BA directions): 1.6 × 10^−5 (11.7) mL/min
- CDF clearance across Caco-2 cells, model independent analysis, AB, mean (CV,%) ([4]; apical exposure to 5 μM CDF, 5 occasions, 13 filters): 1.6 × 10^−5 (30.3) mL/min
- CDF clearance across Caco-2 cells, model based analysis, AB, population estimate (RSE,%) ([4]; apical exposure to 5 μM CDF, two-compartment model): 1.3 × 10^−5 (19.0) mL/min
- CDF clearance across Caco-2 cells, model independent analysis, BA, mean (CV,%) ([4]; basolateral exposure to 5 μM CDF, 5 occasions, 13 filters): 2.1 × 10^−5 (3.3) mL/min
- CDF clearance across Caco-2 cells, model based analysis, BA, population estimate (RSE,%) ([4]; basolateral exposure to 5 μM CDF, two-compartment model): 2.0 × 10^−5 (10.9) mL/min
- ratio of basolateral to apical dosing transcellular CDF clearance ([5]; Equations 3a–b with 3-compartment model estimates): 2.9
- simulated intracellular CDF concentration, average ([5]; apical CDFDA dosing): 10 µM
- Clcdf,ap, bootstrap analysis median (90% confidence interval) [5, 11]: 2.2 × 10^−5 (1.7 – 2.6 × 10^−5) mL/min
- Clcdf,bl, bootstrap analysis median (90% confidence interval) [5, 11]: 1.3 × 10^−5 (1.2 – 1.4 × 10^−5) mL/min
- Clcdf,ap, efflux clearance of CDF across the apical membrane, parameter estimate (% RSE) ([5]; apical dosing 5 μM CDFDA): 8.4 × 10^−5 (<0.1) mL/min
- Clcdf,bl, efflux clearance of CDF across the basolateral membrane, parameter estimate (% RSE) ([5]; apical dosing 5 μM CDFDA): 5.6 × 10^−5 (0.1) mL/min
- simulated intracellular CDF concentration, average ([5]; basolateral CDFDA dosing): 24 µM
- Clcdf,ap, bootstrap analysis median (90% confidence interval) [5, 12]: 8.3 × 10^−5 (7.1 – 10.8 × 10^−5) mL/min
- Clcdf,bl, bootstrap analysis median (90% confidence interval) [5, 12]: 5.1 × 10^−5 (3.8 – 6.7 × 10^−5) mL/min
- Clcdf,ap, efflux clearance of CDF across the apical membrane, parameter estimate (% RSE) ([5]; basolateral dosing 5 μM CDFDA): 8.5 × 10^−5 (0.2) mL/min
- Clcdf,bl, efflux clearance of CDF across the basolateral membrane, parameter estimate (% RSE) ([5]; basolateral dosing 5 μM CDFDA): 5.2 × 10^−5 (0.2) mL/min
- fold larger apical versus basolateral membrane CDF clearance ([5]; following both apical and basolateral dosing): approximately 1.5 fold

Molecule: O=c1c(-c2ccc(O)cc2)coc2cc(O)cc(O)c12 [Genistein]
- AB Donor (apical) CDF at 120 minutes, mean [3, 13]: 301 pmoles/well
- AB Intracellular CDF at 120 minutes, mean [3, 13]: 85 pmoles/well
- AB directional CDF flux, mean [3, 14]: 1.25 pmol/min
- BA Donor (basolateral) CDF at 120 minutes, mean [3, 15]: 427 pmoles/well
- BA Intracellular CDF at 120 minutes, mean [3, 15]: 134 pmoles/well
- BA directional CDF flux, mean [3, 16]: 2.68 pmol/min
- effect on CDFDA hydrolysis observed in vitro [6]: stimulation of CDFDA hydrolysis
- model predicted effect on CDF efflux ([5]; CDFDA dosing, genistein exposure): no predicted effects
- β-adjustment factor for enhancement of CDFDA hydrolysis clearance (Clhydrolysis), estimate (% RSE) ([5]; apical CDFDA dosing): 6.9 × 10^−3 (<0.1)
- β-adjustment factor for enhancement of CDFDA hydrolysis clearance (Clhydrolysis), estimate (% RSE) ([5]; basolateral CDFDA dosing): 2.8 × 10^−2 (0.6)

Molecule: CN(C)C(=O)CCSC(SCCC(=O)O)c1cccc(/C=C/c2ccc3ccc(Cl)cc3n2)c1 (stereo not shown) [MK-571]
- basolateral to apical dosing CDF flux ratio in the presence of MK-571 ([3]; CDFDA dosing, control approximately 3): ~0.8
- AB Donor (apical) CDF at 120 minutes, mean [3, 13]: 115 pmoles/well
- AB Intracellular CDF at 120 minutes, mean [3, 13]: 15 pmoles/well
- AB directional CDF flux, mean [3, 14]: 0.51 pmol/min
- BA Donor (basolateral) CDF at 120 minutes, mean [3, 15]: 249 pmoles/well
- BA Intracellular CDF at 120 minutes, mean [3, 15]: 26 pmoles/well
- BA directional CDF flux, mean [3, 16]: 0.39 pmol/min
- effect on CDFDA hydrolysis in Caco-2 cell homogenates [6]: no effect
- fold increase of basolateral membrane CDF clearance ([5]; 100 μM MK-571, the highest concentration evaluated): up to 2 fold
- model predicted effect on CDF clearance across the apical membrane ([5]; CDFDA dosing): not altered
- β-adjustment factor for enhancement of basolateral membrane clearance (Clcdf,bl), estimate (% RSE) ([5]; apical CDFDA dosing): 1.7 × 10^−2 (<0.1)
- β-adjustment factor for enhancement of basolateral membrane clearance (Clcdf,bl), estimate (% RSE) ([5]; basolateral CDFDA dosing): 2.4 × 10^−2 (0.4)

Molecule: CC(C)(C)C(=O)OCOP(=O)(COCCn1cnc2c(N)ncnc21)OCOC(=O)C(C)(C)C [adefovir dipivoxil]
- total metabolite production ([7]; apical dosing): 93%
- total metabolite production ([7]; basolateral dosing): 34%

Molecule: CDF diacetate [CDFDA]
- AB Donor (apical) CDF at 120 minutes, mean [3, 17]: 101 pmoles/well
- AB Intracellular CDF at 120 minutes, mean [3, 17]: 29 pmoles/well
- AB directional CDF flux, mean ([3]; apical 5 μM CDFDA alone (Control), 48 filters): 0.28 pmol/min
- total CDF production, % of the CDFDA dose ([3]; apical dosing): 6.7 ± 3.10%
- BA Donor (basolateral) CDF at 120 minutes, mean [3, 18]: 143 pmoles/well
- BA Intracellular CDF at 120 minutes, mean [3, 18]: 83 pmoles/well
- BA directional CDF flux, mean ([3]; basolateral 5 μM CDFDA alone (Control), 48 filters): 0.81 pmol/min
- total CDF production, % of the CDFDA dose ([3]; basolateral dosing): 4.3 ± 1.21%
- half-life of CDFDA hydrolysis in transport buffer [8]: > 100 h
- clearance of CDFDA hydrolysis in transport buffer ([8]; translated from half-life): 3e-07 mL/min
- fold larger CDFDA hydrolysis clearance for basolateral versus apical dosing [5]: 1.8 fold
- Clhydrolysis, intracellular hydrolysis of CDFDA, parameter estimate (% RSE) ([5]; apical dosing 5 μM CDFDA): 8.2 × 10^−4 (<0.1) mL/min
- Clhydrolysis, bootstrap analysis median (90% confidence interval) [5, 12]: 1.6 × 10^−3 (1.2 – 1.9 × 10^−3) mL/min
- Clhydrolysis, intracellular hydrolysis of CDFDA, parameter estimate (% RSE) ([5]; basolateral dosing 5 μM CDFDA): 1.5 × 10^−3 (0.1) mL/min

Molecule: Glyceollin
- AB Donor (apical) CDF at 120 minutes, mean [3, 13]: 95 pmoles/well
- AB Intracellular CDF at 120 minutes, mean [3, 13]: 15 pmoles/well
- AB directional CDF flux, mean [3, 14]: 0.63 pmol/min
- BA Donor (basolateral) CDF at 120 minutes, mean [3, 15]: 187 pmoles/well
- BA Intracellular CDF at 120 minutes, mean [3, 15]: 30 pmoles/well
- BA directional CDF flux, mean [3, 16]: 0.53 pmol/min
- effect on CDFDA hydrolysis in Caco-2 cell homogenates [6]: no effect
- model predicted effect on CDF clearance across the apical membrane ([5]; CDFDA dosing): no effect on apical membrane clearance
- β-adjustment factor for enhancement of basolateral membrane clearance (Clcdf,bl), estimate (% RSE) ([5]; apical CDFDA dosing): 2.2 × 10^−2 (<0.1)
- β-adjustment factor for enhancement of basolateral membrane clearance (Clcdf,bl), estimate (% RSE) ([5]; basolateral CDFDA dosing): 1.8 × 10^−2 (2.9)

Molecule: lucifer yellow
- lucifer yellow clearance [9]: 8.7 ± 0.24 × 10^−5 mL/min
